Where a SMILES comes first, the peptide text is derived from it.

The values that follow come from ChEMBL document CHEMBL1149538, “A high-throughput assay for O-GlcNAc transferase detects primary sequence preferences in peptide substrates” (Bioorg Med Chem Lett, 2007).

Holding throughout (conditions): BL21-DE3
Series [1] addresses T1, UDP-N-acetylglucosamine--peptide N-acetylglucosaminyltransferase 110 kDa subunit (Homo sapiens) (UniProt O15294).
T1 sequence (whole entry): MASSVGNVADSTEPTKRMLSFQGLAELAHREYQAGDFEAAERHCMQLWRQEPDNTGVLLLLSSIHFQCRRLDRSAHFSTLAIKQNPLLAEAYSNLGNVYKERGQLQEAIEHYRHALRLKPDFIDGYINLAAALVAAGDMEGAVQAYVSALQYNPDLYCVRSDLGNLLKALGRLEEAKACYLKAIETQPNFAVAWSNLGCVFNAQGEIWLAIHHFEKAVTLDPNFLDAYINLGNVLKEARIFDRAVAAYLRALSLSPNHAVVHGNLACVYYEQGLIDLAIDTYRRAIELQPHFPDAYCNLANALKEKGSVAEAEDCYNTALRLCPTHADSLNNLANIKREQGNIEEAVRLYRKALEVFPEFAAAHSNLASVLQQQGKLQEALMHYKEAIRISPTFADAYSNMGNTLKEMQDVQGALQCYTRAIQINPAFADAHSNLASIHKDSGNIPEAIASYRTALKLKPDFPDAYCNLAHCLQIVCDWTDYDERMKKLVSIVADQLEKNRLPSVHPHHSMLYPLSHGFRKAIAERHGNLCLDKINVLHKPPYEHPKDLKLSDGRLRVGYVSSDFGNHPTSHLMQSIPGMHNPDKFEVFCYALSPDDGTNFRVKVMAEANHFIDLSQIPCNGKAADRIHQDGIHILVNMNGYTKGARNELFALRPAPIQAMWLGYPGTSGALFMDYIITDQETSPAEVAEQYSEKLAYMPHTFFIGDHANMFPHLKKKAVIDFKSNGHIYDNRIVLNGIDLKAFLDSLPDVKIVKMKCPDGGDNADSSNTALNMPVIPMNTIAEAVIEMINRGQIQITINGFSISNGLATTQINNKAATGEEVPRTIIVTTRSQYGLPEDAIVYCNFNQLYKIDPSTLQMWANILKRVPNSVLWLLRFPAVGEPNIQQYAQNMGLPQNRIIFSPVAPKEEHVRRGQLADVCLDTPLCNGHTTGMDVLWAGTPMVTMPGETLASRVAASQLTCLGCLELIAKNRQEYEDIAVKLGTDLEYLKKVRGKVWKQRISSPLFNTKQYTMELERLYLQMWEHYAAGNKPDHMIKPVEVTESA
Nature of the series: Binding affinity to human OGT expressed in Escherichia coli […] cells assessed as alpha-FLAG-HRP activity relative to alpha-A-crystallin peptide by azido-ELISA. An outline of the steps: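 Biotinylated peptides are reacted at saturating levels with Ni-column-purified human OGT from E. coli BL21(DE3), plus UDP-GlcNAz 62.5 μM, MgCl2 12.5 μM and β-mercaptoethanol 1 mM, for 4 h at 37 °C. Reactions are stopped with pH 4.5 sodium acetate and captured on NeutrAvidin. Product is tagged with phosphine-FLAG, detected by anti-FLAG-HRP/TMB at A450, normalized to the parent peptide after Ala-peptide background subtraction. Data are from 3 experiments, each in triplicate.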

Substrate in series [2]: CC[C@H](C)[C@H](NC(=O)[C@H](C)N)C(=O)N1CCC[C@H]1C(=O)N[C@H](C(=O)N[C@@H](CO)C(=O)N[C@@H](CCCNC(=N)N)C(=O)N1CCC[C@H]1C(=O)N[C@@H](CCC(=O)O)C(=O)N[C@@H](CCCCN)C(=O)O)C(C)C
Put plainly: (§1) Binding affinity to human OGT expressed in Escherichia coli BL1 (DE3) cells by azido-ELISA. Put shortly: (§2)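 Km is derived from the azido-ELISA using Ni-purified human OGT expressed in E. coli BL21(DE3), with UDP-GlcNAz as donor, MgCl2 and β-mercaptoethanol, incubated at 37 °C. Biotinylated peptide product is captured on NeutrAvidin, Staudinger-tagged with phosphine-FLAG (0.2 mM, 2 h, 37 °C), and quantified by anti-FLAG-HRP with TMB at 450 nm.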
(In general: ELISA stands for enzyme-linked immunosorbent assay.)

Substrate in series [3]: CC[C@H](C)[C@H](NC(=O)[C@H](C)N)C(=O)N1CCC[C@H]1C(=O)N[C@H](C(=O)N[C@@H](CO)C(=O)N[C@@H](CCCNC(=N)N)C(=O)N[C@@H](C)C(=O)N[C@@H](CCC(=O)O)C(=O)N[C@@H](CCCCN)C(=O)O)C(C)C
The series is described as §1. Put shortly:
as §2

Substrate in series [4]: CC[C@H](C)[C@H](NC(=O)[C@H](C)N)C(=O)N1CCC[C@H]1C(=O)N[C@H](C(=O)N[C@@H](CO)C(=O)N[C@@H](CCCNC(=N)N)C(=O)N[C@@H](CCC(=O)O)C(=O)N[C@@H](CCC(=O)O)C(=O)N[C@@H](CCCCN)C(=O)O)C(C)C
The description is as §1. An outline of the steps:
as §2

On to `CC[C@H](C)[C@H](NC(=O)[C@H](C)N)C(=O)N1CCC[C@H]1C(=O)N1CCC[C@H]1C(=O)N[C@@H](CO)C(=O)N[C@@H](CCCNC(=N)N)C(=O)N[C@@H](CCC(=O)O)C(=O)N[C@@H](CCC(=O)O)C(=O)N[C@@H](CCCCN)C(=O)O` (H-AIPPSREEK-OH), for which the Activity in series [1] was determined as 0.1.

Regarding `CC[C@H](C)[C@H](NC(=O)[C@H](C)N)C(=O)N1CCC[C@H]1C(=O)N[C@H](C(=O)N[C@@H](CO)C(=O)N[C@@H](CCCNC(=N)N)C(=O)N[C@@H](C)C(=O)N[C@@H](CCC(=O)O)C(=O)N[C@@H](CCCCN)C(=O)O)C(C)C` (H-AIPVSRAEK-OH), in series [1], the Activity was found to be 5.

For the molecule `CC[C@H](C)[C@H](NC(=O)[C@@H]1CCCN1)C(=O)N1CCC[C@H]1C(=O)N[C@H](C(=O)N[C@@H](CO)C(=O)N[C@@H](CCCNC(=N)N)C(=O)N[C@@H](CCC(=O)O)C(=O)N[C@@H](CCC(=O)O)C(=O)N[C@@H](CCCCN)C(=O)O)C(C)C` (H-PIPVSREEK-OH), the Activity in series [1] stood at 1.8.

B1: UDP-N-acetylglucosamine--peptide N-acetylglucosaminyltransferase 110 kDa subunit (Homo sapiens), O15294 (protein)
chain: MASSVGNVADSTEPTKRMLSFQGLAELAHREYQAGDFEAAERHCMQLWRQEPDNTGVLLLLSSIHFQCRRLDRSAHFSTLAIKQNPLLAEAYSNLGNVYKERGQLQEAIEHYRHALRLKPDFIDGYINLAAALVAAGDMEGAVQAYVSALQYNPDLYCVRSDLGNLLKALGRLEEAKACYLKAIETQPNFAVAWSNLGCVFNAQGEIWLAIHHFEKAVTLDPNFLDAYINLGNVLKEARIFDRAVAAYLRALSLSPNHAVVHGNLACVYYEQGLIDLAIDTYRRAIELQPHFPDAYCNLANALKEKGSVAEAEDCYNTALRLCPTHADSLNNLANIKREQGNIEEAVRLYRKALEVFPEFAAAHSNLASVLQQQGKLQEALMHYKEAIRISPTFADAYSNMGNTLKEMQDVQGALQCYTRAIQINPAFADAHSNLASIHKDSGNIPEAIASYRTALKLKPDFPDAYCNLAHCLQIVCDWTDYDERMKKLVSIVADQLEKNRLPSVHPHHSMLYPLSHGFRKAIAERHGNLCLDKINVLHKPPYEHPKDLKLSDGRLRVGYVSSDFGNHPTSHLMQSIPGMHNPDKFEVFCYALSPDDGTNFRVKVMAEANHFIDLSQIPCNGKAADRIHQDGIHILVNMNGYTKGARNELFALRPAPIQAMWLGYPGTSGALFMDYIITDQETSPAEVAEQYSEKLAYMPHTFFIGDHANMFPHLKKKAVIDFKSNGHIYDNRIVLNGIDLKAFLDSLPDVKIVKMKCPDGGDNADSSNTALNMPVIPMNTIAEAVIEMINRGQIQITINGFSISNGLATTQINNKAATGEEVPRTIIVTTRSQYGLPEDAIVYCNFNQLYKIDPSTLQMWANILKRVPNSVLWLLRFPAVGEPNIQQYAQNMGLPQNRIIFSPVAPKEEHVRRGQLADVCLDTPLCNGHTTGMDVLWAGTPMVTMPGETLASRVAASQLTCLGCLELIAKNRQEYEDIAVKLGTDLEYLKKVRGKVWKQRISSPLFNTKQYTMELERLYLQMWEHYAAGNKPDHMIKPVEVTESA
On to B1, for which the results for the Km in series [2], in series [3] and in series [4] were 0.8 µM, 0.5 µM and 8.7 µM, respectively.

The term Km denotes the concentration of substrate that gives half-maximal velocity.
